In ChEMBL document CHEMBL1833949, “High affinity sialoside ligands of myelin associated glycoprotein” (Bioorg Med Chem Lett, 2011) one finds IC50 and Kd data, which are given here for 16 compounds.

Test [1] deals with T1, Myelin-associated glycoprotein (Homo sapiens, UniProt P20916).
T1 sequence (P20916 whole entry): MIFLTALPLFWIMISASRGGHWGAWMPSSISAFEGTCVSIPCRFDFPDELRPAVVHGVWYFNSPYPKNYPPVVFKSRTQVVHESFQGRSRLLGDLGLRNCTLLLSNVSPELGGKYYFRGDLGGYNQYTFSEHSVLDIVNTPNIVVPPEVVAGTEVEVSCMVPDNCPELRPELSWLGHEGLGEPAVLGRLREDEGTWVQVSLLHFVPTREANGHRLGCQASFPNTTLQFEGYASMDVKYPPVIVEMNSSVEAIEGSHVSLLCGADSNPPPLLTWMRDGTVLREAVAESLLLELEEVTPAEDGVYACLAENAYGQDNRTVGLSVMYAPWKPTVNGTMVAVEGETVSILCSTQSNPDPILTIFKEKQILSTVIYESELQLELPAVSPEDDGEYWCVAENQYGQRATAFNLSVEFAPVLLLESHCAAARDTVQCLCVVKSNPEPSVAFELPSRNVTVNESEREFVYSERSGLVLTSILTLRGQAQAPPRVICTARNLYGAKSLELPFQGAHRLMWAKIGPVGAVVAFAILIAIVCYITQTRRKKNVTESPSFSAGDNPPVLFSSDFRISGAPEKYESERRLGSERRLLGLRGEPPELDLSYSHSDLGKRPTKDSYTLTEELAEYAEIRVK
Briefly: Inhibition of MAG -Fc chimera expressed in CHO cells using NeuAc alpha2-3Galbeta1-4GlcNAc-R coupled biotinylated polyacrylamide after 30 mins by ELISA. The format is cell-based. The essentials: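 Each compound was run in triplicate and assayed on three separate days, each time alongside at least one other compound to check for drift. IC50 is the mean and standard deviation of the three separate assays.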

Test [2] concerns the target T1, Myelin-associated glycoprotein. Briefly: Binding affinity to wild type MAG at 400 uM by Isothermal titration calorimetry.
Test [3] has the same target. Briefly: Binding affinity to MAG. The essentials:
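Competitive inhibition of MAG-Fc chimera binding to a polymeric ligand adsorbed in microplate wells, run in triplicate. Each compound was assayed three times on separate days, alongside at least one other compound, and the IC50 reported as mean and standard deviation. Apparent Kd values were calculated from IC50 against a reference ligand whose Kd was measured by isothermal titration calorimetry.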

Test [4] shares this target. Briefly: Inhibition of MAG. In a few lines:
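Competition format: MAG-Fc chimera binding to a polymeric ligand adsorbed on plate wells, with the inhibitor titrated to give IC50. Each compound was run in triplicate and assayed on three separate days, each time alongside at least one other compound to check for drift. IC50 is the mean and standard deviation of the three separate assays.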

SMILES strings stand for the structures.

`COC(=O)[C@@H](NC(C)=O)[C@@H](C)O[C@H]1O[C@H](CO[C@]2(C(=O)O)C[C@H](O)[C@@H](NC(C)=O)[C@H]([C@H](O)[C@H](O)CO)O2)[C@H](O)[C@H](O[C@@H]2O[C@H](CO)[C@H](O)[C@H](O)[C@H]2O)[C@H]1NC(C)=O` came in with an IC50 in test [1] of 7900 nM. The compound further came in with a Kd in test [2] of 13000 nM.

Take `CC(=O)N[C@H]1[C@H](OCC[Si](C)(C)C)O[C@H](CO)[C@H](O)[C@@H]1O[C@@H]1O[C@H](CO)[C@H](O)[C@H](O[C@]2(C(=O)O)C[C@H](O)[C@@H](NC(C)=O)[C@H]([C@H](O)[C@H](O)CO)O2)[C@H]1O`: the affinity in test [3], expressed as Kd, was 180000 nM.

Turning to `COC(=O)[C@@H](NC(C)=O)[C@@H](C)O[C@H]1O[C@H](CO[C@]2(C(=O)O)C[C@H](O)[C@@H](NC(C)=O)[C@H]([C@H](O)[C@H](O)CNC(=O)c3ccc(F)cc3)O2)[C@H](O)[C@H](O[C@@H]2O[C@H](CO)[C@H](O)[C@H](O)[C@H]2O)[C@H]1NC(C)=O`, inhibition in test [1] was half-maximal at 1100 nM (IC50). Besides, in test [2], the dissociation constant (Kd) worked out at 1760 nM.

In test [1], `COC(=O)[C@@H](NC(C)=O)[C@@H](C)O[C@H]1O[C@H](CO[C@]2(C(=O)O)C[C@H](O)[C@@H](NC(C)=O)[C@H]([C@H](O)[C@H](O)CNC(=O)c3ccc(F)cc3)O2)[C@H](O)[C@H](O[C@@H]2O[C@H](CO)[C@H](O)[C@H](O[C@]3(C(=O)O)C[C@H](O)[C@@H](NC(C)=O)[C@H]([C@H](O)[C@H](O)CO)O3)[C@H]2O)[C@H]1NC(C)=O` had a half-inhibitory concentration (IC50) of 9 nM. In test [2], this compound gave an equilibrium dissociation constant (Kd) of 15 nM.

`O=C(CF)N[C@H]1[C@H]([C@H](O)[C@H](O)CNC(=O)c2ccccc2)O[C@@](OCc2cccc(F)c2F)(C(=O)O)C[C@@H]1O`: in test [3], binding was characterised by a dissociation constant (Kd) of 500 nM.

In test [4], `CC(=O)N[C@H]1[C@@H](O[C@H](C)[C@H](N)C(=O)O)O[C@H](CO)[C@H](O)[C@@H]1O[C@@H]1O[C@H](CO)[C@H](O)[C@H](O[C@]2(C(=O)O)C[C@H](O)[C@@H](NC(C)=O)[C@H]([C@H](O)[C@H](O)CO)O2)[C@H]1O` had an IC50 of 1200 nM.

With `CC(=O)N[C@H]1[C@@H](OCc2ccccc2)O[C@H](CO)[C@H](O)[C@@H]1O[C@@H]1O[C@H](CO)[C@H](O)[C@H](O[C@]2(C(=O)O)C[C@H](O)[C@@H](NC(C)=O)[C@H]([C@H](O)[C@H](O)CO)O2)[C@H]1O`, the half-inhibitory concentration (IC50) in test [4] is 52000 nM.

In test [1], `COC(=O)[C@@H](NC(C)=O)[C@@H](C)O[C@H]1O[C@H](CO[C@]2(C(=O)O)C[C@H](O)[C@@H](NC(C)=O)[C@H]([C@H](O)[C@H](O)CO)O2)[C@H](O)[C@H](O[C@@H]2O[C@H](CO)[C@H](O)[C@H](O[C@]3(C(=O)O)C[C@H](O)[C@@H](NC(C)=O)[C@H]([C@H](O)[C@H](O)CNC(=O)c4ccc(F)cc4)O3)[C@H]2O)[C@H]1NC(C)=O` had an IC50 of 300 nM. In test [2], this compound returned a Kd of 480 nM.

In the case of `CC(=O)N[C@@H]1[C@@H](O[C@@H]2O[C@H](CO)[C@H](O)[C@H](O[C@]3(C(=O)O)C[C@H](O)[C@@H](NC(C)=O)[C@H]([C@H](O)[C@H](O)CO)O3)[C@H]2O)[C@@H](O)[C@@H](CO)O[C@H]1Sc1ccc(C)cc1`, the half-maximal inhibitory concentration (IC50) in test [4] came out at 272000 nM.

In test [1], `COC(=O)[C@@H](NC(C)=O)[C@@H](C)O[C@H]1O[C@H](CO[C@]2(C(=O)O)C[C@H](O)[C@@H](NC(C)=O)[C@H]([C@H](O)[C@H](O)CNC(=O)c3ccc(Cl)cc3)O2)[C@H](O)[C@H](O[C@@H]2O[C@H](CO)[C@H](O)[C@H](O)[C@H]2O)[C@H]1NC(C)=O` showed an IC50 of 640 nM. Further, the equilibrium dissociation constant (Kd) in test [2] is 1000 nM.

Regarding `COC(=O)[C@@H](NC(C)=O)[C@@H](C)O[C@H]1O[C@H](CO)[C@H](O)[C@H](O[C@@H]2O[C@H](CO)[C@H](O)[C@H](O[C@]3(C(=O)O)C[C@H](O)[C@@H](NC(C)=O)[C@H]([C@H](O)[C@H](O)CNC(=O)c4ccccc4)O3)[C@H]2O)[C@H]1NC(C)=O`, half-maximal inhibition in test [1] (IC50) was put at 650 nM. The dissociation constant (Kd) in test [2] is 1000 nM.

The compound `COC(=O)[C@@H](NC(C)=O)[C@@H](C)O[C@H]1O[C@H](CO)[C@H](O)[C@H](O[C@@H]2O[C@H](CO)[C@H](O)[C@H](O[C@]3(C(=O)O)C[C@H](O)[C@@H](NC(C)=O)[C@H]([C@H](O)[C@H](O)CO)O3)[C@H]2O)[C@H]1NC(C)=O` displayed a 50% inhibitory concentration (IC50) in test [1] of 1200 nM. Also, binding in test [2] was put at a Kd of 1900 nM.

As for `COC(=O)[C@@H](NC(C)=O)[C@@H](C)O[C@H]1O[C@H](CO)[C@H](O)[C@H](O[C@@H]2O[C@H](CO)[C@H](O)[C@H](O[C@]3(C(=O)O)C[C@H](O)[C@@H](NC(C)=O)[C@H]([C@H](O)[C@H](O)CNC(=O)c4ccc(Cl)cc4)O3)[C@H]2O)[C@H]1NC(C)=O`, 610 nM corresponded to half-maximal inhibition in test [1] (IC50). In test [2], this compound returned a Kd of 1000 nM.

`CC(=O)N[C@H]1[C@H]([C@H](O)[C@H](O)CNC(=O)c2ccccc2)O[C@@](O[C@H]2[C@@H](O)[C@@H](CO)O[C@@H](O[C@H]3[C@@H](O)[C@@H](CO)O[C@@H](OCC[Si](C)(C)C)[C@@H]3O)[C@@H]2O)(C(=O)O)C[C@@H]1O`: binding in test [3] was put at a Kd of 32000 nM.

For `COC(=O)[C@@H](NC(C)=O)[C@@H](C)O[C@H]1O[C@H](CO)[C@H](O)[C@H](O[C@@H]2O[C@H](CO)[C@H](O)[C@H](O[C@]3(C(=O)O)C[C@H](O)[C@@H](NC(C)=O)[C@H]([C@H](O)[C@H](O)CNC(=O)c4ccc(F)cc4)O3)[C@H]2O)[C@H]1NC(C)=O`, 79 nM corresponded to half-maximal inhibition in test [1] (IC50). In test [2], this compound registered a dissociation constant (Kd) of 130 nM.

In the case of `CC(=O)N[C@H]1[C@@H](O[C@H](C)[C@H](N)C(=O)O)O[C@H](CO[C@]2(C(=O)O)C[C@H](O)[C@@H](NC(C)=O)[C@H]([C@H](O)[C@H](O)CO)O2)[C@H](O)[C@@H]1O[C@@H]1O[C@H](CO)[C@H](O)[C@H](O[C@]2(C(=O)O)C[C@H](O)[C@@H](NC(C)=O)[C@H]([C@H](O)[C@H](O)CO)O2)[C@H]1O`, the IC50 in test [4] stood at 300 nM.
